Reference: ChEMBL document CHEMBL1148762, “Lysosome and HER3 (ErbB3) selective anticancer agent kahalalide F: semisynthetic modifications and antifungal lead-exploration studies” (J Med Chem, 2007)
Converted amounts (≈) assume the structure as drawn.

Tests used:
SK-OV-3 = assay: Cytotoxicity against human SK-OV3 cells; format: functional
In short: (§1)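 NCI Developmental Therapeutics Program cell panel. GI50 is the concentration that reduces growth of treated cells to half that of untreated controls. TGI is the concentration that completely halts growth.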

ACHN = assay: Cytotoxicity against human ACHN cells; format: functional; in short: as §1
PC-3 = assay: Cytotoxicity against human PC3 cells; format: functional; in short: as §1
DU-145 = assay: Cytotoxicity against human DU145 cells; format: functional; in short: as §1
Hs-578T = assay: Cytotoxicity against human HS578T cells; format: functional; in short: as §1
Fusarium proliferatum [1] = assay: Antimicrobial activity against Fusarium proliferatum at 0.3 uM after 72 hrs by microtiter assay; format: functional
In short: (§2)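 96-well microdilution broth assay with conidia (3 × 10^5 conidia/mL, harvested from 7-day PDA cultures and filtered) against F. oxysporum, F. proliferatum and F. solani at 0.3, 3 and 30 µM. Plates were held at 24 ± 1 °C under a 12 h photoperiod. Growth was read at 620 nm at 24, 48 and 72 h and reported as percent inhibition from mean absorbance with standard error.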

Fusarium proliferatum [2] = assay: Antimicrobial activity against Fusarium proliferatum at 3 uM after 48 hrs by microtiter assay; format: functional; in short: as §2
Fusarium proliferatum [3] = assay: Antimicrobial activity against Fusarium proliferatum at 3 uM after 72 hrs by microtiter assay; format: functional; in short: as §2
Aspergillus fumigatus = assay: Antimicrobial activity against Aspergillus fumigatus ATCC 90906; format: functional, organism-based
Cryptococcus neoformans = assay: Antimicrobial activity against Cryptococcus neoformans ATCC 90113; format: functional, organism-based
Fusarium proliferatum [4] = assay: Antimicrobial activity against Fusarium proliferatum at 0.3 uM after 48 hrs by microtiter assay; format: functional; in short: as §2
Candida albicans = assay: Antimicrobial activity against Candida albicans ATCC 90028; format: functional, organism-based
[5] = test system: Mycobacterium intracellulare; assay: Antimicrobial activity against Mycobacterium intracellular ATCC 23068; format: functional, organism-based
[6] = test system: Mycobacterium tuberculosis; assay: Antibacterial activity against Mycobacterium tuberculosis H37Rv at 16 ug/mL by micro plate alamar blue assay; format: functional
In short: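 M. tuberculosis H37Rv ATCC 27294 grown in BACTEC 12B medium; microplate Alamar blue assay (MABA). Primary screen at a single concentration of 16 µg/mL, read as percent inhibition.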

Fusarium oxysporum [7] = assay: Antimicrobial activity against Fusarium oxysporum at 0.3 uM after 48 hrs by microtiter assay; format: functional; in short: as §2
Fusarium oxysporum [8] = assay: Antimicrobial activity against Fusarium oxysporum at 0.3 uM after 72 hrs by microtiter assay; format: functional; in short: as §2
Fusarium solani [9] = assay: Antimicrobial activity against Fusarium solani at 0.3 uM after 48 hrs by microtiter assay; format: functional; in short: as §2
Fusarium solani [10] = assay: Antimicrobial activity against Fusarium solani at 0.3 uM after 72 hrs by microtiter assay; format: functional; in short: as §2
Fusarium oxysporum [11] = assay: Antimicrobial activity against Fusarium oxysporum at 3 uM after 48 hrs by microtiter assay; format: functional; in short: as §2
Fusarium oxysporum [12] = assay: Antimicrobial activity against Fusarium oxysporum at 3 uM after 72 hrs by microtiter assay; format: functional; in short: as §2
Fusarium solani [13] = assay: Antimicrobial activity against Fusarium solani at 3 uM after 48 hrs by microtiter assay; format: functional; in short: as §2
Fusarium solani [14] = assay: Antimicrobial activity against Fusarium solani at 3 uM after 72 hrs by microtiter assay; format: functional; in short: as §2
Fusarium oxysporum [15] = assay: Antimicrobial activity against Fusarium oxysporum at 30 uM after 48 hrs by microtiter assay; format: functional; in short: as §2
Fusarium oxysporum [16] = assay: Antimicrobial activity against Fusarium oxysporum at 30 uM after 72 hrs by microtiter assay; format: functional; in short: as §2
Fusarium solani [17] = assay: Antimicrobial activity against Fusarium solani at 30 uM after 48 hrs by microtiter assay; format: functional; in short: as §2
Fusarium solani [18] = assay: Antimicrobial activity against Fusarium solani at 30 uM after 72 hrs by microtiter assay; format: functional; in short: as §2
A549 = assay: Cytotoxicity against human A549 cells; format: functional; in short: as §1
NCI-H322M = assay: Cytotoxicity against human NCI-H322M cells; format: functional; in short: as §1
RPMI-8226 = assay: Cytotoxicity against human RPMI8226 cells; format: functional; in short: as §1
COLO 205 = assay: Cytotoxicity against human COLO205 cells; format: functional; in short: as §1
HCC 2998 = assay: Cytotoxicity against human HCC2998 cells; format: functional; in short: as §1
HCT-15 = assay: Cytotoxicity against human HCT15 cells; format: functional; in short: as §1
HT-29 = assay: Cytotoxicity against human HT29 cells; format: functional; in short: as §1
KM12 = assay: Cytotoxicity against human KM12 cells; format: functional; in short: as §1
SNB-75 = assay: Cytotoxicity against human SNB75 cells; format: functional; in short: as §1
UACC-257 = assay: Cytotoxicity against human UACC257 cells; format: functional; in short: as §1
Fusarium proliferatum [19] = assay: Antimicrobial activity against Fusarium proliferatum at 30 uM after 48 hrs by microtiter assay; format: functional; in short: as §2
Fusarium proliferatum [20] = assay: Antimicrobial activity against Fusarium proliferatum at 30 uM after 72 hrs by microtiter assay; format: functional; in short: as §2
Leishmania donovani = assay: Antiparasitic activity against Leishmania donovani; format: functional, organism-based

C/C=C1\NC(=O)[C@H](Cc2ccccc2)NC(=O)[C@@H](C(C)C)NC(=O)[C@@H]([C@@H](C)CC)NC(=O)[C@H](NC(=O)[C@H](NC(=O)[C@H](CCCNCc2ccncc2)NC(=O)[C@H]2CCCN2C(=O)[C@H](NC(=O)[C@@H](NC(=O)[C@@H](NC(=O)[C@H](NC(=O)CCCC(C)C)C(C)C)[C@@H](C)O)C(C)C)C(C)C)[C@@H](C)CC)[C@@H](C)OC(=O)[C@H](C(C)C)NC1=O
GI50 (SK-OV-3): 374 nM
TGI (SK-OV-3): 1360 nM
GI50 (ACHN): 1280 nM
TGI (ACHN): 2320 nM
GI50 (PC-3): 267 nM
TGI (PC-3): 973 nM
GI50 (DU-145): 124 nM
TGI (DU-145): 266 nM
GI50 (Hs-578T): 162 nM
TGI (Hs-578T): 444 nM
inhibition at 0.3 µM (Fusarium proliferatum [1]): 0%
inhibition at 3 µM (Fusarium proliferatum [2]): 0%
inhibition at 3 µM (Fusarium proliferatum [3]): 0%
MFC (Aspergillus fumigatus): 20 µM (≈ 31.4 µg/mL)
MIC (Aspergillus fumigatus): 10 µM (≈ 15.7 µg/mL)
MFC (Cryptococcus neoformans): 5 µM (≈ 7.85 µg/mL)
MIC (Cryptococcus neoformans): 5 µM (≈ 7.85 µg/mL)
inhibition at 0.3 µM (Fusarium proliferatum [4]): 0%
MFC (Candida albicans): > 20 µM
MIC (Candida albicans): > 20 µM
MBC [5]: > 20 µM
MIC [5]: > 20 µM
inhibition at 16 µg/mL [6]: 24%
inhibition at 0.3 µM (Fusarium oxysporum [7]): 0%
inhibition at 0.3 µM (Fusarium oxysporum [8]): 0%
inhibition at 0.3 µM (Fusarium solani [9]): 0%
inhibition at 0.3 µM (Fusarium solani [10]): 0%
inhibition at 3 µM (Fusarium oxysporum [11]): 0%
inhibition at 3 µM (Fusarium oxysporum [12]): 0%
inhibition at 3 µM (Fusarium solani [13]): 0%
inhibition at 3 µM (Fusarium solani [14]): 0%
inhibition at 30 µM (Fusarium oxysporum [15]): 98.2%
inhibition at 30 µM (Fusarium oxysporum [16]): 91.2%
inhibition at 30 µM (Fusarium solani [17]): 99.2%
inhibition at 30 µM (Fusarium solani [18]): 97.5%
GI50 (A549): 189 nM
TGI (A549): 425 nM
GI50 (NCI-H322M): 131 nM
TGI (NCI-H322M): 238 nM
GI50 (RPMI-8226): 638 nM
TGI (RPMI-8226): 1890 nM
GI50 (COLO 205): 618 nM
GI50 (HCC 2998): 236 nM
TGI (HCC 2998): 732 nM
GI50 (HCT-15): 492 nM
TGI (HCT-15): 1560 nM
GI50 (HT-29): 279 nM
GI50 (KM12): 152 nM
GI50 (SNB-75): 1290 nM
TGI (SNB-75): 2610 nM
GI50 (UACC-257): 1310 nM
TGI (UACC-257): 2430 nM
inhibition at 30 µM (Fusarium proliferatum [19]): 99.1%
inhibition at 30 µM (Fusarium proliferatum [20]): 95.3%

C/C=C1\NC(=O)[C@H](Cc2ccccc2)NC(=O)[C@@H](C(C)C)NC(=O)[C@@H]([C@@H](C)CC)NC(=O)[C@H](NC(=O)[C@H](NC(=O)[C@H](CCCN)NC(=O)[C@H]2CCCN2C(=O)[C@H](NC(=O)[C@@H](NC(=O)[C@@H](NC(=O)[C@H](NC(=O)CCCC(C)C)C(C)C)C(C)=O)C(C)C)C(C)C)[C@@H](C)CC)[C@@H](C)OC(=O)[C@H](C(C)C)NC1=O
inhibition at 0.3 µM (Fusarium proliferatum [1]): 0%
inhibition at 3 µM (Fusarium proliferatum [2]): 5%
inhibition at 3 µM (Fusarium proliferatum [3]): 0%
MFC (Aspergillus fumigatus): > 20 µM
MIC (Aspergillus fumigatus): > 20 µM
MFC (Cryptococcus neoformans): 20 µM (≈ 29.5 µg/mL)
MIC (Cryptococcus neoformans): 10 µM (≈ 14.8 µg/mL)
inhibition at 0.3 µM (Fusarium proliferatum [4]): 1.8%
MFC (Candida albicans): > 20 µM
MIC (Candida albicans): > 20 µM
MBC [5]: > 20 µM
MIC [5]: > 20 µM
inhibition at 0.3 µM (Fusarium oxysporum [7]): 1.8%
inhibition at 0.3 µM (Fusarium oxysporum [8]): 0%
inhibition at 0.3 µM (Fusarium solani [9]): 0%
inhibition at 0.3 µM (Fusarium solani [10]): 0%
inhibition at 3 µM (Fusarium oxysporum [11]): 1.8%
inhibition at 3 µM (Fusarium oxysporum [12]): 0%
inhibition at 3 µM (Fusarium solani [13]): 0%
inhibition at 3 µM (Fusarium solani [14]): 0%
inhibition at 30 µM (Fusarium oxysporum [15]): 91.9%
inhibition at 30 µM (Fusarium oxysporum [16]): 82.2%
inhibition at 30 µM (Fusarium solani [17]): 90.6%
inhibition at 30 µM (Fusarium solani [18]): 85.5%
inhibition at 30 µM (Fusarium proliferatum [19]): 92.7%
inhibition at 30 µM (Fusarium proliferatum [20]): 73.2%

C/C=C1\NC(=O)[C@H](Cc2ccccc2)NC(=O)[C@@H](C(C)C)NC(=O)[C@@H]([C@@H](C)CC)NC(=O)[C@H](NC(=O)[C@H](NC(=O)[C@H](CCCNCCCCCC)NC(=O)[C@H]2CCCN2C(=O)[C@H](NC(=O)[C@@H](NC(=O)[C@@H](NC(=O)[C@H](NC(=O)CCCC(C)C)C(C)C)[C@@H](C)O)C(C)C)C(C)C)[C@@H](C)CC)[C@@H](C)OC(=O)[C@H](C(C)C)NC1=O
IC50 (Aspergillus fumigatus): 3120 nM
IC50 (Cryptococcus neoformans): 1930 nM
IC50 (Candida albicans): 5690 nM
IC50 [5]: > 20000 nM
IC50 (Leishmania donovani): 17 µg/mL (≈ 10.9 µM)

C/C=C1\NC(=O)[C@H](Cc2ccccc2)NC(=O)[C@@H](C(C)C)NC(=O)[C@@H]([C@@H](C)CC)NC(=O)[C@H](NC(=O)[C@H](NC(=O)[C@H](CCCNCc2cccs2)NC(=O)[C@H]2CCCN2C(=O)[C@H](NC(=O)[C@@H](NC(=O)[C@@H](NC(=O)[C@H](NC(=O)CCCC(C)C)C(C)C)[C@@H](C)O)C(C)C)C(C)C)[C@@H](C)CC)[C@@H](C)OC(=O)[C@H](C(C)C)NC1=O
IC50 (Aspergillus fumigatus): 3220 nM
IC50 (Cryptococcus neoformans): 1910 nM
IC50 (Candida albicans): 3810 nM
IC50 [5]: 12000 nM
IC50 (Leishmania donovani): 17 µg/mL (≈ 10.8 µM)
